Screening data: PubChem, several laboratories
This is a sample that favours compounds with a hit; in the whole collection about 6.4% have one here.
H69AR inhibit: proliferation blockers of H69AR lung cancer cells, primary screen, cell-based, human, 86K library; H69AR lung tumor viability, ATP luminescence, 72 h; active compounds read low; viability, % at 10 µM; hit rate 6% among 85,000;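 active = viability at or below 40%; inactive = viability above 40%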;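 also: multidrug resistant small cell line overexpressing MRP-1 efflux transporter; 100% = mean luminescence of untreated control wells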
Ecoli tolC: growth inhibitors of E. coli tolC mutant, primary screen, strain BW25113 ΔtolC::kan, 384-well; OD615; growth inhibition, % at 10 µM (by protocol); hit rate 2.2% among 65,000;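 active = growth inhibition at or above a cutoff equal to the mean over every tested compound plus 3 SD, cut at about 60% in these data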;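 also: growth measured after 20 h incubation at 37 °C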
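Test system – E. coli BW25113 ΔtolC::kan, tolC deletion mutant strain · Detection – OD at 615 nm · Buffer or medium – LB with kanamycin 50 µg/mL · Times – 20 h compound exposure of bacteria at 37 °C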
Jurkat viability: cytotoxicity toward Jurkat T cells, primary screen, cytotoxicity control, cell-based, Jurkat E6.1, 60K MLSMR library; hit rate 1.2% among 56,000; Jurkat E6.1 viability, ATP luminescence, 48 h; inhibition, % at 4 µM;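 active = inhibition above the mean inhibition of all tested compounds plus 3 SD, cut at about 28% in these data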
E coli WT exp: growth inhibitors of wild-type E. coli, primary screen, strain BW25113, expanded library, OD600; OD600 absorbance; hit rate 0.15% among 98,000; growth inhibition, % at 100 µM;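 active = growth inhibition above about 50% at one test dose, limit read from the data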;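 also: growth measured after 20 h incubation at 37 °C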
HUVEC prolif 384: inhibitors of HUVEC proliferation, primary screen, cell-based, 384-well; CellTiter-Glo luminescence, 72 h; active compounds read low; viability, % at 10 µM (by protocol); hit rate 1.1% among 86,000; AID 648, 2007;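 active = viability at or below 30%; inactive = viability above 30%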;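 also: 100% = median luminescence of DMSO-only cell control wells on each plate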
Lung fibro prol: antiproliferative effect on LL 47 fibroblasts – human, LL 47 cells, CellTiter-Glo luminescence, primary screen. AID 719, 2007. LL 47 human lung fibroblast viability, ATP luminescence; active compounds read low. hit rate 1.1% among 85,000. viability, % at 10 µM;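 active = viability at or below 50% in the single dose screen; inactive = viability above 50%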;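 also: compound exposure lasted 72 h before the ATP readout; 100% = median luminescence of untreated cell-only wells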
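Benchmarks: Cell-only wells, no compound | Test system: LL 47 human lung fibroblasts, passage 12 or lower | Input: 1,150 cells/well | Measured by: CellTiter-Glo luminescence measuring cellular ATP | Medium: IMEM, 15% FBS supplement | Schedule: Overnight attachment after seeding, then 72 h compound exposure at 37 °C | Doses: Compound addition at 0.1% DMSO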
Numbers without * were called inactive; x = no result shown.

SMILES	H69AR inhibit	Ecoli tolC	Jurkat viability	E coli WT exp	HUVEC prolif 384	Lung fibro prol
CCN(C(=O)CN1CCN(c2ccc(OC)cc2)CC1)c1c(N)n(Cc2ccccc2)c(=O)[nH]c1=O	90	-15	-2	1	93	103
COC(=O)c1cc(OC)c(OC)cc1NC(=O)c1c(-c2ccccc2Cl)noc1C	35*	17	17	0	89	x
COC(=O)C1=C(C)N=c2s/c(=C3\C(=O)Nc4ccccc43)c(=O)n2C1c1ccccc1 (configuration not stated)	0.9*	16	-9	-23	3.3*	82
Cn1nc(C(=O)Nc2c(-c3ccccc3)nc3sccn23)c2ccccc2c1=O	26*	-2	-5	-6	41	40*
Cc1ccc2nc(NC(=O)CSc3ncnc4c3oc3ccccc34)sc2c1	26*	x	x	-6	35	92
Cc1ccc(C(=O)CSc2nn3c(=O)c(C(C)(C)C)nnc3s2)cc1	53	x	x	1	71	99
O=C(C(Cl)Cl)N1c2ccccc2OCC1c1ccccc1 (configuration not stated)	x	x	x	3	x	x
Cc1ccc2c(c1)nnn2C1CCN(S(=O)(=O)c2ccc(C(=O)N3C(C)CCCC3C)cc2)CC1 (configuration not stated)	21*	38	43*	-9	83	99
CC1(C)Cc2c(c(N3CCOCC3)nc3snc(Br)c23)CO1	19*	16	x	0	94	89
CCOC(=O)c1sc(NC(=O)CSc2n[nH]c(-c3ccncc3)n2)c(C#N)c1C	19*	x	x	-12	47	98
COC(=O)\C(C(C)=O)=C(/C=C/C=C/C=C/N(C)C)N(C)C	86	x	x	1	98	94
O=C(Cc1ccccc1F)Nc1nc(-c2cccs2)cs1	91	91*	6	-1	83	105
Nc1c(C(=O)NC2CCCCC2)c2nc3ccccc3nc2n1/N=C/c1ccco1	26*	-1	-14	x	50	76
CC(=O)Nc1ccc(SCC(=O)N(CCC#N)c2ccc(C)cc2)cc1	33*	1	9	9	99	109
Cc1sc(NC(=O)CSc2nnc(C)c(=O)[nH]2)c(C#N)c1C	84	15	-2	10	91	106
COc1ccc(Cn2c3nc4ccccc4nc3c3c(=O)n(Cc4ccco4)c(C)nc32)cc1	4.5*	18	0	x	49	42*
COC(=O)Cc1cc(=O)n2[nH]c(C)c(-c3ccccc3)c2n1	99	x	x	-5	90	95
COC(=O)Cc1[nH]n(-c2nc3ccccc3s2)c(=O)c1C(C)=O	93	x	x	-3	85	96
O=C(c1ccc(CNc2c(NC3CCCCC3)c(=O)c2=O)cc1)N1CCc2ccccc21	x	x	x	-13	x	x
CCCCCCOC(=O)C(C#N)c1nc2ccccc2nc1N1CCOCC1 (configuration not stated)	82	1	4	-7	82	91
Cc1cccc(/C=c2\s/c(=C\C(=O)C(C)(C)C)[nH]c2=O)c1	6.8*	x	x	-10	61	74
CCn1c(=O)cc(SCC(=O)NCc2ccc(C)o2)c2ccccc21	101	x	x	1	60	83
COc1ccc(C2=[N+]([O-])C(C)(C)N(O)C2C)cc1 (configuration not stated)	97	x	x	x	96	x
CCN(c1cccc(C(F)(F)F)c1)S(=O)(=O)c1ccc2c(c1)CCN2C(=O)C1CC1	63	69*	17	2	81	85
Cc1ccc(S(=O)(=O)NCCC(=O)NC2CCCC2)cc1	89	-9	x	4	106	102
SMILES	H69AR inhibit	Ecoli tolC	Jurkat viability	E coli WT exp	HUVEC prolif 384	Lung fibro prol
CCOc1ccc(N(CC(=O)N2CCc3ccccc32)S(=O)(=O)c2c(C)noc2C)cc1	74	27	10	-11	91	86
O=C(CCl)Nc1cc(-c2ccccc2)nn1-c1ccccc1	1.2*	x	x	1	14*	6.8*
Cc1cc(C)c(NC(=O)C2CCN(c3cnccn3)CC2)c(C)c1	91	x	x	x	88	98
Cc1sc2ncnc(NCC(c3ccco3)N3CCCC3)c2c1C (configuration not stated)	36*	x	x	3	75	89
CSc1nccc(-c2nn(-c3ccc(C)cc3)ccc2=O)n1	24*	x	x	6	48	58
O=C(Nc1ccc(-c2nc3ccccc3o2)c(O)c1)c1cc(-n2cnnc2)ccc1Cl	21*	19	25	-9	95	99
CN(CC(=O)Nc1ccncc1)S(=O)(=O)c1ccc(Cl)cc1	100	1	11	3	106	104
CCOC(=O)c1ccc(NC(=O)CSc2nc(SC)ns2)cc1	75	100*	-7	22	89	85
N#Cc1c(Sc2ncc(C(F)(F)F)cc2Cl)nsc1C/C=N\OCc1c(F)cccc1Cl	77	x	x	-7	94	102
CCN(CC)S(=O)(=O)c1ccc(Oc2ccccc2)cc1	103	x	x	-8	100	96
COC(=O)N/N=C(\C)c1ccccc1Br	109	x	x	2	104	102
Cc1ccc(S(=O)(=O)Nc2cccc3cccnc23)cc1	1.9*	x	x	-3	46	5.8*
Cn1cccc1-c1nc2ccc(NC(=O)c3ccco3)cc2[nH]1	71	6	-5	1	127	105
CCCC(=O)NC(C)c1nc2ccccc2n1C(C)C (configuration not stated)	94	-17	-1	2	94	94
COc1ccc(C(N)=O)cc1N	x	-1	8	2	x	x
CC(=Nc1ccc(O)cc1)c1sc2ccccc2c1O	97	100*	4	-2	79	78
Cn1c(-c2ccc(F)cc2)cnc1NCc1cccc(F)c1	36*	x	x	15	80	75
Cc1ccc(Cl)cc1NC(=O)Cn1cccc1	84	-3	3	-1	105	116
Cc1ccc(-c2noc(CN3CCN(c4ccccc4F)CC3)n2)cc1	93	84*	2	4	108	94
C#CCOc1ccc(Br)cc1/C=N/O	74	x	x	6	98	94
Cc1noc(C)c1CSCC(=O)N1CCN(c2ccc([N+](=O)[O-])cc2)CC1	97	x	x	5	71	101
Cc1cc(Cl)ccc1NC(=O)NC1CCN(S(=O)(=O)c2ccc(F)cc2)CC1	39*	x	x	-7	94	96
COc1ccc(CCNC(=O)c2ccncc2)cc1OC	95	1	4	-11	100	100
